Data from the M2OR odorant receptor database.

How the values were obtained:
Conditions in all cases: stereoisomer not certain
[1] = molecular target: T1, UniProt A2ATE5
T1 sequence (whole entry): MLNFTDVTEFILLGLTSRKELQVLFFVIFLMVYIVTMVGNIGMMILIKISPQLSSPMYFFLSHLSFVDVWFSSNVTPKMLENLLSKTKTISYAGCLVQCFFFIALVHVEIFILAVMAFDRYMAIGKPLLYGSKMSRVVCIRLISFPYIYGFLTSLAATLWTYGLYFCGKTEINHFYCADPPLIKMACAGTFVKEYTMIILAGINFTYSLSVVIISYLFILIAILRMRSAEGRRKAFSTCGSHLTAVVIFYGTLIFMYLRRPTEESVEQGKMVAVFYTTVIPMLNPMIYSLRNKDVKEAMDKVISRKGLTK
Summary of the method: (§1)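 Whether a receptor–molecule pair is responsive (active) rests on the original authors' judgment that its measured signal was statistically different from baseline. Pairs without that judgment are non-responsive (inactive). Sources used varied assay methods, commonly transient luciferase assays in mammalian cell lines.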

[2] = molecular target: T2, UniProt A2AVB0
T2 sequence (whole entry): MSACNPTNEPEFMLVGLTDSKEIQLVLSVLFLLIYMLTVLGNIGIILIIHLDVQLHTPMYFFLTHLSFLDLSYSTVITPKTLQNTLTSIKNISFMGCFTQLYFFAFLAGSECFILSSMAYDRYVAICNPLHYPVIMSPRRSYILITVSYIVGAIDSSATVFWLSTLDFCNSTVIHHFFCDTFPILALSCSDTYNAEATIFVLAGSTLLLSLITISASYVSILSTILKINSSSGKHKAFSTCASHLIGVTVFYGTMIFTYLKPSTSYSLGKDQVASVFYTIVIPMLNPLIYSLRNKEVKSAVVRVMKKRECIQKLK
Summary of the method: as §1

[3] = molecular target: T3, UniProt E9PVX1
T3 sequence (whole entry): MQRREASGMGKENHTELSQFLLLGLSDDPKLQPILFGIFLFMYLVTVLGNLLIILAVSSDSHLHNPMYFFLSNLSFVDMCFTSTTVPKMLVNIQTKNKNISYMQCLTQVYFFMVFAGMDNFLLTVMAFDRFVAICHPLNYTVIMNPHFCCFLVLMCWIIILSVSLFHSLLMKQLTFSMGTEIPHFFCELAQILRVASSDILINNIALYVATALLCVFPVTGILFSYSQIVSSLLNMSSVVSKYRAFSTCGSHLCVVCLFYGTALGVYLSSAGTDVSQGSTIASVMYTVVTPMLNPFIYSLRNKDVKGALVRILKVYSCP
Summary of the method: as §1

[4] = molecular target: T4, UniProt E9PZ66
T4 sequence (whole entry): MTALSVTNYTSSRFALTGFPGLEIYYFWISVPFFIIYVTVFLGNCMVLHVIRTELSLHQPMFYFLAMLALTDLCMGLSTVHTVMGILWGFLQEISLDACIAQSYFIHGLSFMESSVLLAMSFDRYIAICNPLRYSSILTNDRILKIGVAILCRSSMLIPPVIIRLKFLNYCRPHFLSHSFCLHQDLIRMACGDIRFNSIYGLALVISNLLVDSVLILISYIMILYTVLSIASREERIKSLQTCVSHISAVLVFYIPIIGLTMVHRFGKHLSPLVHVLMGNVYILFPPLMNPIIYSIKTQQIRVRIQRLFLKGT
Summary of the method: as §1

[5] = molecular target: T5, UniProt E9Q4X7
T5 sequence (whole entry): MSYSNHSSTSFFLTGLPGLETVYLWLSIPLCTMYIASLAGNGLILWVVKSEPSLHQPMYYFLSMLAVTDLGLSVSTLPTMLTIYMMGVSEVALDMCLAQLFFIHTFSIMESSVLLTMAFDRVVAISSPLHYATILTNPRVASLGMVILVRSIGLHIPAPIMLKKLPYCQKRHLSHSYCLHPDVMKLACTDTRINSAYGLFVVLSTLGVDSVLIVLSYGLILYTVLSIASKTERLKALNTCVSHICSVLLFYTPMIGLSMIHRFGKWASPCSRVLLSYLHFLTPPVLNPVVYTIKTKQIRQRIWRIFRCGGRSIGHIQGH
Summary of the method: as §1

[6] = molecular target: T6, UniProt E9Q546
T6 sequence (whole entry): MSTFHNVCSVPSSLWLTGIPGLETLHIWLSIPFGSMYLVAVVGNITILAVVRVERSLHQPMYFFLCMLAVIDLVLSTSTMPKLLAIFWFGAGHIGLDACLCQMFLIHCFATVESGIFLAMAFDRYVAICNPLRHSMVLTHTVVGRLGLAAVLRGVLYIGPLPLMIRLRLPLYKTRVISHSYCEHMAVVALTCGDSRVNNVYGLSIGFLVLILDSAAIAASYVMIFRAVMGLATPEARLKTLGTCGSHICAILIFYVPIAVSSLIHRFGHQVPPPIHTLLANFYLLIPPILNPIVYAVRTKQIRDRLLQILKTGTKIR
Summary of the method: as §1

[7] = molecular target: T7, UniProt E9Q6Z7
T7 sequence (whole entry): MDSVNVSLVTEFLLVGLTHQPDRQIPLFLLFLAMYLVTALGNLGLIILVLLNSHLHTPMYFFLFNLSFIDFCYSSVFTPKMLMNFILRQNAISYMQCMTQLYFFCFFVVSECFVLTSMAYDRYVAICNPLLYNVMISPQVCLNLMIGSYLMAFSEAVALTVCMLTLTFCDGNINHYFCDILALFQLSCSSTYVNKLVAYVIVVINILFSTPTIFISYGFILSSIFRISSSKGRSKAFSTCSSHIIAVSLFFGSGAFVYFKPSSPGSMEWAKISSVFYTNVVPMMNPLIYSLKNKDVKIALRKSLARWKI
Summary of the method: as §1

Measured: odorant receptor agonist call;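 further: active if original authors judged signal statistically different from baseline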

C=C1C2CCC(C2)C1(C)C (configuration not stated)
inactive: all assays above

CCCCCCC(C=O)=Cc1ccccc1
inactive: all assays above

CCN(CC)CC
inactive: all assays above

Cc1ccc(C(C)C)c(O)c1
inactive: all assays above

C=CC(=O)CCCCC
inactive: all assays above

C=C(C)C1CCC(C)C(O)C1 (configuration not stated)
inactive: all assays above
